Calls of active or inactive are those of the source. The rule behind the calls is not given here. Residues, ends and D or L forms follow the SMILES beside them.
How the values were obtained:
[1] = Chemical stability assessed as compound remaining after proteolytic cleavage after 2 hrs in presence of chymotrypsin; assay type: physicochemical; settings: read-out: Stability
Method in brief: (§1)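 Each peptide at 0.76 mg/mL was incubated in PBS with 0.1 mg/mL chymotrypsin. Intact-peptide peak area was compared with an equivalent sample incubated in PBS alone.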

[2] = Chemical stability assessed as compound remaining after proteolytic cleavage after 20 hrs in presence of chymotrypsin; assay type: physicochemical; settings: read-out: Stability; method in brief: as §1
[3] = Inhibition of amyloid beta (1 to 40) fibril formation by thioflavin T fluorescent dye assay
Method in brief: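 Aβ1-40 fractions were dissolved in 30 mM Tris/HCl pH 7.4 at 20 °C, with or without a 10-fold molar excess of inhibitor. Aliquots taken at 0.5, 1.5, 6, 8, 15 and 24 h went into ThT in 50 mM Tris/HCl pH 8.0. Fluorescence was read at 485 nm (excitation 450 nm) at 20 °C. Percent inhibition is relative to the parent pentapeptide. Three experiments, each sample in triplicate.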

[4] = Inhibition of amyloid beta (1 to 40) aggregation assessed as inhibition of protofbril formation
Method in brief: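 Lyophilised Aβ1-40 was incubated in 30 mM Tris/HCl pH 7.4 at 20 °C, with or without a 10-fold molar excess of inhibitor. Aliquots taken at 30 min and 24 h were frozen, lyophilised, gold sputter-coated and imaged by scanning electron microscopy for protofibrils.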

Compound: CC(=O)N[C@@H](CC(C)C)C(=O)N1CCC[C@H]1CS(=O)(=O)N[C@@H](Cc1ccccc1)C(=O)N[C@@H](Cc1ccccc1)C(=O)N[C@@H](CC(=O)O)C(N)=O
- remaining at 2 h [1]: 35%
- remaining at 20 h [2]: 15%

Compound: CC(=O)N[C@@H](CC(C)C)C(=O)N1CCC[C@H]1CC(=O)N[C@@H](Cc1ccccc1)C(=O)N[C@@H](Cc1ccccc1)C(=O)N[C@@H](CC(=O)O)C(N)=O (HELM PEPTIDE1{[ac].L.[O=C(C[C@@H]1CCCN1[*:1])[*:2]].F.F.D.[am]}$$$$V2.0)
- remaining at 2 h [1]: 35%
- remaining at 20 h [2]: 15%

Compound: Ac-LPFFDLPFFD-NH2
- remaining at 2 h [1]: 22%
- Activity [3]: Active

Compound: CC(C)C[C@H](NS(=O)(=O)CCN(C)C)C(=O)N1CCC[C@H]1C(=O)N[C@@H](Cc1ccccc1)C(=O)N[C@@H](Cc1ccccc1)C(=O)N[C@@H](CC(=O)O)C(N)=O (HELM PEPTIDE1{[CN(C)CCS(=O)(=O)[*:2]].L.P.F.F.D.[am]}$$$$V2.0)
- remaining at 2 h [1]: 70%
- Activity [4]: Active
- remaining at 20 h [2]: 55%
- Activity [3]: Active

Compound: CC(=O)N[C@@H](CC(C)C)C(=O)N1C[C@@H](c2ccccc2)[C@@H]1C(=O)N[C@@H](Cc1ccccc1)C(=O)N[C@@H](Cc1ccccc1)C(=O)N[C@@H](CC(=O)O)C(N)=O (HELM PEPTIDE1{[ac].L.[O=C([C@H]1[C@H](c2ccccc2)CN1[*:1])[*:2]].F.F.D.[am]}$$$$V2.0)
- remaining at 2 h [1]: 35%
- remaining at 20 h [2]: 15%

Compound: Ac-LPFFD-NH2
- remaining at 2 h [1]: 12%

Compound: CC(=O)N[C@@H](CC(C)C)C(=O)N1CC[C@H]1C(=O)N[C@@H](Cc1ccccc1)C(=O)N[C@@H](Cc1ccccc1)C(=O)N[C@@H](CC(=O)O)C(N)=O (HELM PEPTIDE1{[ac].L.[O=C([C@@H]1CCN1[*:1])[*:2]].F.F.D.[am]}$$$$V2.0)
- remaining at 2 h [1]: 35%
- remaining at 20 h [2]: 15%
- Activity [3]: Active

From ChEMBL document CHEMBL1154492, “Synthesis and activity of fibrillogenesis peptide inhibitors related to the 17-21 beta-amyloid sequence” (Eur J Med Chem, 2009)
